PMC11365375 (Acta Pharmaceutica Sinica. B, 2024)

Columns and labels:
[1] = test system: H460^R231Q cells; assay: Cell proliferation assay; format: cell-based, human; conditions: for IC50: Homo sapiens, 72 h, read-out: H460^R231Q (IC50, μmol/L)
Procedure, shortened: (§1)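 Human NCI-H460 NSCLC cells engineered to express wild-type or R231Q DOT1L (aa 1–416) were grown in RPMI 1640 with 10% FBS. Cells were seeded in 96-well plates and exposed to a range of test compound concentrations for 72 h at 37 °C, 5% CO₂. Growth was read by CCK-8 on a plate reader, and IC50 values were derived from the dose–response.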

[2] = test system: H460^WT cells; assay: Cell proliferation assay; format: cell-based; conditions: Homo sapiens, 72 h, read-out: H460^WT (IC50, μmol/L)
Procedure, shortened: as §1

[3] = test system: DOT1L^R231Q mediated H3K79me2 level in H460^R231Q cells; assay: Quantitative Western blot analysis of H3K79me2 level in H460^R231Q cells; format: cell-based, human
Procedure, shortened: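 H460^R231Q cells were treated with test compound, and histones were extracted with a total histone extraction kit; protein was quantified by BCA. Extracts were resolved on 8–15% SDS-PAGE, transferred to PVDF and probed for H3K79me2 and histone H3, with ECL/X-ray film detection. Band densities were quantified, and H3K79me2 was normalised to H3. The dimethylation index was the compound value divided by the SGC0946 (positive control) value.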

[4] = biological target: DOT1L^WT (Homo sapiens, UniProt Q8TEK3); assay: DOT1L^WT methyltransferase assay; format: biochemical
Procedure, shortened: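 Commercial wild-type DOT1L was preincubated with test compound, 1% DMSO vehicle or SGC0946 positive control for 15 min at 25 °C. Nucleosomes plus SAM were added for 60 min, then detection buffer for 10 min, then anti-SAH-Lumi4-Tb and SAH-d2 for 60 min, all at 25 °C. The TR-FRET 665/620 nm ratio was read. % inhibition was scaled between vehicle and positive control; dose–response in duplicate, fitted for IC50.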

[5] = test system: H3K27me3, H3K9me2, H3K4me1 and H3K36me2 levels; assay: WB analysis of common histone H3 modifications in H460^R231Q cells; format: cell-based, human; conditions: Fig. 7
Procedure, shortened: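 H460^R231Q cells were treated with test compound alongside an SGC0946 positive control. Histone extracts (or RIPA lysates with protease/phosphatase inhibitors) were quantified by BCA, separated on 8–15% SDS-PAGE and blotted to PVDF. Blots were probed for H3K27me3, H3K9me2, H3K4me1 and H3K36me2 and detected by ECL on X-ray film. Membranes were stripped and reprobed for proteins of similar size.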

[6] = test system: H460^R231Q; conditions: R231Q group, in vivo; cited from earlier work
[7] = test system: H460^WT; conditions: WT group, in vivo; cited from earlier work
[8] = cited from earlier work

Chain of DOT1L^WT (Q8TEK3 whole entry): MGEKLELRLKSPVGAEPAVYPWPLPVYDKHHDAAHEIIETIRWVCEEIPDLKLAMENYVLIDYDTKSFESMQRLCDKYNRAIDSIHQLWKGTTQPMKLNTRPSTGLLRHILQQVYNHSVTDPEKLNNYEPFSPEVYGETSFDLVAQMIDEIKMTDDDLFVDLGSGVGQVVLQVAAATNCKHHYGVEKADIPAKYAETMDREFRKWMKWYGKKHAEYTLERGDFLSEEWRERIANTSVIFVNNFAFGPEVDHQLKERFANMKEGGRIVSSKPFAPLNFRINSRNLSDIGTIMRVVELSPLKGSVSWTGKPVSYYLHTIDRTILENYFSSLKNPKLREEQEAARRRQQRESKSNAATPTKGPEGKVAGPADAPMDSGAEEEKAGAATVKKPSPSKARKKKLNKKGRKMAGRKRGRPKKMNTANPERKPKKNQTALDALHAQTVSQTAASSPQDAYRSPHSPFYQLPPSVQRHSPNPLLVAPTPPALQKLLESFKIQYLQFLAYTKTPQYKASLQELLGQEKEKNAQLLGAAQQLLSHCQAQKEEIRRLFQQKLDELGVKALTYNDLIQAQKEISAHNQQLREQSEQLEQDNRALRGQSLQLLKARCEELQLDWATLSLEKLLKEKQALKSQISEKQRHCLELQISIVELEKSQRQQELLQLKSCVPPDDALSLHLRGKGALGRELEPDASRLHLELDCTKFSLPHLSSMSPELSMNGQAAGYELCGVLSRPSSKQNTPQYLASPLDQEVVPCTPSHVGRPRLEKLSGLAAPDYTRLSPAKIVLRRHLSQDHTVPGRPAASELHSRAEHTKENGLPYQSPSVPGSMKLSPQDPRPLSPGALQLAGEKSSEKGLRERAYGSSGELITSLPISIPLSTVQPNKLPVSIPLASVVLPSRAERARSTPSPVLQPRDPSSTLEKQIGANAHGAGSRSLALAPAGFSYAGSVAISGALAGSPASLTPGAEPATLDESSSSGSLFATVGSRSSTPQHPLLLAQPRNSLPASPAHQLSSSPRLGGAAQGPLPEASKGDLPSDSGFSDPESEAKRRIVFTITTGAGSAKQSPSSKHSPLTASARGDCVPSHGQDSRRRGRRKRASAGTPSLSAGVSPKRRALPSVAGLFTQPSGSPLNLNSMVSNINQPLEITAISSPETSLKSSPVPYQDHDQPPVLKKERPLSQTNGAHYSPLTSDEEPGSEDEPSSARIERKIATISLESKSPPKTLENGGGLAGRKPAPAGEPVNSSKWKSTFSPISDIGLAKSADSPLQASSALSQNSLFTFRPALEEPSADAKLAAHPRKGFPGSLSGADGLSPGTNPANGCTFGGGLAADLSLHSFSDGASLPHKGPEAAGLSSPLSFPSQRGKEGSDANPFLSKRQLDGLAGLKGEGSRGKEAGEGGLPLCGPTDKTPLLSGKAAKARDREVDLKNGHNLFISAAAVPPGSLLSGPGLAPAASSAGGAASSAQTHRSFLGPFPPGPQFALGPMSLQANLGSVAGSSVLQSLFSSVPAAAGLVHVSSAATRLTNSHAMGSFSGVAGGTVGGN

Row | SMILES | IC50 [1] | other results
1 | CC1CCN(CCCN(C[C@H]2O[C@@H](n3cnc4c(N)ncnc43)[C@H](O)[C@@H]2O)C2CCN(Cc3nc4cc(NC(=O)C(C)(C)C)ccc4[nH]3)CC2)CC1 [Compound 38] | 43.1 ± 1.88 µmol/L | –
2 | COC(=O)C1CCN(CCCN(C[C@H]2O[C@@H](n3cnc4c(N)ncnc43)[C@H](O)[C@@H]2O)C2CCN(Cc3nc4cc(NC(=O)C(C)(C)C)ccc4[nH]3)CC2)CC1 [Compound 40] | 55.3 ± 5.49 µmol/L | –
3 | CC(C)N(C[C@H]1O[C@@H](n2cnc3c(N)ncnc32)[C@H](O)[C@@H]1O)C1CC2CN(C(=O)Nc3ccc(Br)cc3)CC2C1 (some centres unmarked) [Compound 3] | 48.8 ± 2.76 µmol/L | IC50 [2]: > 100 µmol/L
4 | CC(C)(C)C(=O)Nc1ccc2[nH]c(CN3CCC(N(CCC(=O)N4CCSCC4)C[C@H]4O[C@@H](n5cnc6c(N)ncnc65)[C@H](O)[C@@H]4O)CC3)nc2c1 [Compound 35] | 18.6 ± 0.94 µmol/L | –
5 | CC(C)(C)C(=O)Nc1ccc2[nH]c(CN3CCC(N(CCC(=O)N4CCS(=O)(=O)CC4)C[C@H]4O[C@@H](n5cnc6c(N)ncnc65)[C@H](O)[C@@H]4O)CC3)nc2c1 [Compound 34] | 59.4 ± 4.38 µmol/L | –
6 | COc1ccc(NC(=O)N2CC3CC(N(C[C@H]4O[C@@H](n5cnc6c(N)ncnc65)[C@H](O)[C@@H]4O)C(C)C)CC3C2)cc1 (some centres unmarked) [Compound 4] | 60 ± 5.84 µmol/L | IC50 [2]: > 100 µmol/L
7 | CC(C)N(CCC1CC2CN(Cc3ccc(F)c(F)c3)CC2C1)C[C@H]1O[C@@H](n2cnc3c(N)ncnc32)[C@H](O)[C@@H]1O (some centres unmarked) [Compound 17] | 82 ± 3.25 µmol/L | –
8 | CC(C)(C)C(=O)Nc1ccc2nc(CN3CCC(N(CC(=O)N4CCC(O)CC4)C[C@H]4O[C@@H](n5cnc6c(N)ncnc65)[C@H](O)[C@@H]4O)CC3)[nH]c2c1 [Compound 28] | 22.5 ± 1.81 µmol/L | –
9 | CC(C)N(CCC1CC2CN(C(=O)Nc3ccc(Br)cc3)CC2C1)C[C@H]1O[C@@H](n2cnc3c(N)ncnc32)[C@H](O)[C@@H]1O (some centres unmarked) [Compound 13] | 87.2 ± 7.63 µmol/L | –
10 | CC(C)N(C[C@H]1O[C@@H](n2cnc3c(N)ncnc32)[C@H](O)[C@@H]1O)C1CC2CN(C(=O)Nc3ccc(NC(=O)C(C)(C)C)cc3)CC2C1 (some centres unmarked) [Compound 5] | 37.9 ± 3.09 µmol/L | IC50 [2]: > 100 µmol/L; inhibitory activity against DOT1L^R231Q in WB assay ([3]; H3K79me2 level, H460^R231Q cells): moderate inhibitory activity
11 | CC(C)(C)C(=O)Nc1ccc2nc(CN3CCC(N(CC(=O)NCc4ccco4)C[C@H]4O[C@@H](n5cnc6c(N)ncnc65)[C@H](O)[C@@H]4O)CC3)[nH]c2c1 [Compound 31] | > 100 µmol/L | –
12 | CC(C)(C)C(=O)Nc1ccc2[nH]c(CN3CCC(N(CCC(=O)NCC4CCCO4)C[C@H]4O[C@@H](n5cnc6c(N)ncnc65)[C@H](O)[C@@H]4O)CC3)nc2c1 (some centres unmarked) [Compound 32] | 96.5 ± 5.45 µmol/L | –
13 | COC(=O)CN(C[C@H]1O[C@@H](n2cnc3c(N)ncnc32)[C@H](O)[C@@H]1O)C1CC2CN(C(=O)Nc3ccc(NC(=O)C(C)(C)C)cc3)CC2C1 (some centres unmarked) [Compound 19] | > 100 µmol/L | –
14 | CC(C)N(CCC1CC2CN(C(=O)Nc3ccc(NC(=O)C(C)(C)C)cc3)CC2C1)C[C@H]1O[C@@H](n2cnc3c(N)ncnc32)[C@H](O)[C@@H]1O (some centres unmarked) [Compound 14] | > 100 µmol/L | –
15 | CC(C)(C)C(=O)Nc1ccc2nc(CN3CCC(N(CC(=O)N4CCOCC4)C[C@H]4O[C@@H](n5cnc6c(N)ncnc65)[C@H](O)[C@@H]4O)CC3)[nH]c2c1 [Compound 30] | 46.1 ± 3 µmol/L | –
16 | CC(C)N(CCCNC(=O)Nc1ccc(C(C)(C)C)cc1)C[C@H]1O[C@@H](n2cc(Br)c3c(N)ncnc32)[C@H](O)[C@@H]1O [SGC0946] | 38 ± 5.24 µmol/L | IC50 [2]: 9.18 ± 0.11 µmol/L; H3K79me2 level (WB of common histone H3 modifications) ([3]; H460^R231Q cells, Fig. 7): decrease; IC50 [4]: 0.0184 µM; H3K27me3, H3K9me2, H3K4me1 and H3K36me2 levels [5]: remained relatively unchanged; TGI [6]: 26.5%; TGI [7]: 44.4%
17 | CC(C)(C)C(=O)Nc1ccc(NC(=O)N2CC3CC(N(CC(=O)NC4CC4)C[C@H]4O[C@@H](n5cnc6c(N)ncnc65)[C@H](O)[C@@H]4O)CC3C2)cc1 (some centres unmarked) [Compound 20] | 52.7 ± 2.99 µmol/L | –
18 | CC(C)N(C[C@H]1O[C@@H](n2cnc3c(N)ncnc32)[C@H](O)[C@@H]1O)[C@H]1C[C@@H](CCc2nc3cc(C(C)(C)C)ccc3[nH]2)C1 [EPZ5676] | – | clearance [8]: 68 mL/min/kg; oral bioavailability (F) [8]: 0%
19 | CC1CCN(C(=O)CN(C[C@H]2O[C@@H](n3cnc4c(N)ncnc43)[C@H](O)[C@@H]2O)C2CCN(Cc3nc4ccc(NC(=O)C(C)(C)C)cc4[nH]3)CC2)CC1 [Compound 27] | 46.7 ± 3.7 µmol/L | –

Row | SMILES | IC50 [1] | other results
20 | CCN1CCN(C(=O)CN(C[C@H]2O[C@@H](n3cnc4c(N)ncnc43)[C@H](O)[C@@H]2O)C2CCN(Cc3nc4ccc(NC(=O)C(C)(C)C)cc4[nH]3)CC2)CC1 [Compound 29] | 29.2 ± 1.63 µmol/L | –
21 | COc1cc(CN2CC3CC(N(C[C@H]4O[C@@H](n5cnc6c(N)ncnc65)[C@H](O)[C@@H]4O)C(C)C)CC3C2)cc(OC)c1OC (some centres unmarked) [Compound 10] | 95.9 ± 4.26 µmol/L | IC50 [2]: > 100 µmol/L
22 | CCN(CC)CCCN(C[C@H]1O[C@@H](n2cnc3c(N)ncnc32)[C@H](O)[C@@H]1O)C1CCN(Cc2nc3ccc(NC(=O)C(C)(C)C)cc3[nH]2)CC1 [Compound 42] | 73.3 ± 3.18 µmol/L | –
23 | CN(C[C@H]1O[C@@H](n2cnc3c(N)ncnc32)[C@H](O)[C@@H]1O)C1CC2CN(C(=O)Nc3ccc(C(C)(C)C)cc3)CC2C1 (some centres unmarked) [Compound 1] | 77.6 ± 3.18 µmol/L | IC50 [2]: > 100 µmol/L
24 | CC(C)N(CCC1CC2CN(Cc3ccc(C#N)cc3)CC2C1)C[C@H]1O[C@@H](n2cnc3c(N)ncnc32)[C@H](O)[C@@H]1O (some centres unmarked) [Compound 16] | 96.6 ± 5.07 µmol/L | –
25 | COC(=O)CN(C[C@H]1O[C@@H](n2cnc3c(N)ncnc32)[C@H](O)[C@@H]1O)C1CCN(Cc2nc3cc(NC(=O)C(C)(C)C)ccc3[nH]2)CC1 [Compound 24] | 94 ± 7.07 µmol/L | –
26 | CC(C)N(C[C@H]1O[C@@H](n2cnc3c(N)ncnc32)[C@H](O)[C@@H]1O)C1CC2CN(Cc3c(F)cc(Br)cc3F)CC2C1 (some centres unmarked) [Compound 11] | 68.2 ± 3.03 µmol/L | IC50 [2]: > 100 µmol/L
27 | CC(C)NC(=O)CCN(C[C@H]1O[C@@H](n2cnc3c(N)ncnc32)[C@H](O)[C@@H]1O)C1CCN(Cc2nc3cc(NC(=O)C(C)(C)C)ccc3[nH]2)CC1 [Compound 33] | 73 ± 5.07 µmol/L | –
28 | CN(C)C(=O)CN(C[C@H]1O[C@@H](n2cnc3c(N)ncnc32)[C@H](O)[C@@H]1O)C1CCN(Cc2nc3cc(NC(=O)C(C)(C)C)ccc3[nH]2)CC1 [Compound 25] | 70 ± 2.44 µmol/L | –
29 | CN(C)C(=O)CN(C[C@H]1O[C@@H](n2cnc3c(N)ncnc32)[C@H](O)[C@@H]1O)C1CC2CN(C(=O)Nc3ccc(NC(=O)C(C)(C)C)cc3)CC2C1 (some centres unmarked) [Compound 21] | 72.5 ± 4.5 µmol/L | –
30 | CN(C[C@H]1O[C@@H](n2cnc3c(N)ncnc32)[C@H](O)[C@@H]1O)C1CCN(Cc2nc3cc(NC(=O)C(C)(C)C)ccc3[nH]2)CC1 [Compound 23] | 34.8 ± 1.92 µmol/L | –
31 | CC(C)(C)C(=O)Nc1ccc2[nH]c(CN3CCC(N(CCCN4CCC(O)CC4)C[C@H]4O[C@@H](n5cnc6c(N)ncnc65)[C@H](O)[C@@H]4O)CC3)nc2c1 [Compound 36] | 8.76 ± 0.61 µmol/L | H3K79me2 level mediated by DOT1L^R231Q ([3]; 5 μmol/L, WB): significantly reduced
32 | CC(C)(C)C(=O)Nc1ccc2nc(CN3CCC(N(CC(=O)N4CCCC4)C[C@H]4O[C@@H](n5cnc6c(N)ncnc65)[C@H](O)[C@@H]4O)CC3)[nH]c2c1 [Compound 26] | 46.7 ± 2.69 µmol/L | –
33 | CC(C)N(C[C@H]1O[C@@H](n2cnc3c(N)ncnc32)[C@H](O)[C@@H]1O)C1CC2CN(C(=O)Nc3ccc(C(C)(C)C)cc3)CC2C1 (some centres unmarked) [Compound 2] | 40.1 ± 3.73 µmol/L | IC50 [2]: > 100 µmol/L
34 | COc1ccc(CN2CC3CC(N(C[C@H]4O[C@@H](n5cnc6c(N)ncnc65)[C@H](O)[C@@H]4O)C(C)C)CC3C2)cc1Br (some centres unmarked) [Compound 8] | 85.8 ± 6.87 µmol/L | IC50 [2]: > 100 µmol/L
35 | COC1(OC)CCN(CCCN(C[C@H]2O[C@@H](n3cnc4c(N)ncnc43)[C@H](O)[C@@H]2O)C2CCN(Cc3nc4cc(NC(=O)C(C)(C)C)ccc4[nH]3)CC2)CC1 [Compound 41] | 32.5 ± 3.56 µmol/L | –
36 | CCN1CCN(CCCN(C[C@H]2O[C@@H](n3cnc4c(N)ncnc43)[C@H](O)[C@@H]2O)C2CCN(Cc3nc4cc(NC(=O)C(C)(C)C)ccc4[nH]3)CC2)CC1 [Compound 39] | 27.6 ± 1.31 µmol/L | fold decreased activity against H460^R231Q cells ([1]; versus 37): 4 fold
37 | CC(C)N(CCC1CC2CN(C(=O)Nc3ccc(C(C)(C)C)cc3)CC2C1)C[C@H]1O[C@@H](n2cnc3c(N)ncnc32)[C@H](O)[C@@H]1O (some centres unmarked) [Compound 12] | > 100 µmol/L | –
38 | CC(C)(C)C(=O)Nc1ccc(NC(=O)N2CC3CC(N(CC(=O)N4CCSCC4)C[C@H]4O[C@@H](n5cnc6c(N)ncnc65)[C@H](O)[C@@H]4O)CC3C2)cc1 (some centres unmarked) [Compound 22] | 44.6 ± 3.87 µmol/L | –
